In brackets after ≈: the same amount, converted by molar mass.
What was measured:
[1] = Kinetic aqueous solubility of the compound in pH 7.4 PBS buffer by UV/Visible absorbance analysis; assay type: physicochemical; details: read-out: Kinetic_solubility
Outline: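 Kinetic solubility determined in PBS at pH 7.4 by UV/Vis absorbance, reported in μM.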

[2] = molecular target: Gamma-secretase; experiment: Modulation of gamma secretase in human SH-SY5Y cells overexpressing wild type APP751 assessed as inhibition of amyloid beta (35 to 42 residues) formation incubated for overnight by ELISA; assay type: cell-based
Outline: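 SHSY5Y-APP751 cells plated at 75K/well and incubated overnight at 37 °C, then treated 24 h over 10 concentrations ([…]–10 μM, 1:3.16 steps, in duplicate). Medium Aβ42 measured by sandwich ELISA (Aβ35–42 capture, AP-conjugated Aβ1–12 detection, CDP-Star luminescence) against an Aβ42 standard curve.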

[3] = Metabolic stability in human liver microsomes assessed as parent compound remaining at 1 uM incubated for 30 mins; assay type: ADME, Microsome; details: microsomes, 0.5 h, 1 µM
Outline: (§1)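 Test compound at 1 μM incubated 30 min with human, rat or mouse liver microsomes (1 mg/mL); parent remaining expressed as %.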

[4] = Metabolic stability in rat liver microsomes assessed as parent compound remaining at 1 uM incubated for 30 mins; assay type: ADME, Microsome; details: 0.5 h; outline: as §1
[5] = Metabolic stability in mouse liver microsomes assessed as parent compound remaining at 1 uM incubated for 30 mins; assay type: ADME, Microsome; details: 0.5 h; outline: as §1
[6] = molecular target: Cytochrome P450 3A4 (Homo sapiens, UniProt P08684); experiment: Inhibition of recombinant CYP3A4 (unknown origin) by fluorescence-based assay; assay type: ADME
Chain of Cytochrome P450 3A4 (P08684 whole entry): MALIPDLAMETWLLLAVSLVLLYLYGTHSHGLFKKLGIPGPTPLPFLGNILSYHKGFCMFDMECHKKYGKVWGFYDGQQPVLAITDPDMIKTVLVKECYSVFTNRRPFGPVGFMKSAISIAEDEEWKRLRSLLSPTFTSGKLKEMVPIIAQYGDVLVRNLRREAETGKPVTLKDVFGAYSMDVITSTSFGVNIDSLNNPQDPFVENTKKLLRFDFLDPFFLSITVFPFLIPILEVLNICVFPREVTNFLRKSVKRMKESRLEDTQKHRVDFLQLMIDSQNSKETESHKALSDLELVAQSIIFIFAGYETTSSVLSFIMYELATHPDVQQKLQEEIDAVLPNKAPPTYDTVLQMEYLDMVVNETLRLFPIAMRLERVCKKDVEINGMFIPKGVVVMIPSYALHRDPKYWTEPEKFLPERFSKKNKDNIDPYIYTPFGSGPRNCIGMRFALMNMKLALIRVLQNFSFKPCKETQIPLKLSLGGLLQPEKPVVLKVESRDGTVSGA

[7] = molecular target: T1, Cytochrome P450 1A2 (Homo sapiens, UniProt P05177); experiment: Inhibition of recombinant CYP1A2 (unknown origin) by fluorescence-based assay; assay type: ADME
T1 sequence (P05177 whole entry): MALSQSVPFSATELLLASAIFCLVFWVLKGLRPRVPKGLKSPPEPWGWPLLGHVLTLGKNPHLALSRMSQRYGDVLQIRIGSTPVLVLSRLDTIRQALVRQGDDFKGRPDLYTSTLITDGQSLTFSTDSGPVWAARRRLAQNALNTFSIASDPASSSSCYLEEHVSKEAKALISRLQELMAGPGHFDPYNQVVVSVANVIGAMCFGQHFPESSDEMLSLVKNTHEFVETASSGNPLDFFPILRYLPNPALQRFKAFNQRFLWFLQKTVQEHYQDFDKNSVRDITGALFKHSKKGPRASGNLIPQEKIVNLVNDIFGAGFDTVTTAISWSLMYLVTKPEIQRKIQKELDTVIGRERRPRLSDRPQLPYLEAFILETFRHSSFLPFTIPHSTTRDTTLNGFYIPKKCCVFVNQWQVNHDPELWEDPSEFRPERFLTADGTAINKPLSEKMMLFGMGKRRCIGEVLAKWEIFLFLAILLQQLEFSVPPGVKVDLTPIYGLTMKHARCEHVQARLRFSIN
Outline: (§2)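 Recombinant CYP isoforms (five tested) screened for inhibition in fluorescence-based assays; IC50 in μM.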

[8] = molecular target: Cytochrome P450 2C9 (Homo sapiens, UniProt P11712); experiment: Inhibition of recombinant CYP2C9 (unknown origin) by fluorescence-based assay; assay type: ADME; outline: as §2
Chain of Cytochrome P450 2C9 (P11712 whole entry): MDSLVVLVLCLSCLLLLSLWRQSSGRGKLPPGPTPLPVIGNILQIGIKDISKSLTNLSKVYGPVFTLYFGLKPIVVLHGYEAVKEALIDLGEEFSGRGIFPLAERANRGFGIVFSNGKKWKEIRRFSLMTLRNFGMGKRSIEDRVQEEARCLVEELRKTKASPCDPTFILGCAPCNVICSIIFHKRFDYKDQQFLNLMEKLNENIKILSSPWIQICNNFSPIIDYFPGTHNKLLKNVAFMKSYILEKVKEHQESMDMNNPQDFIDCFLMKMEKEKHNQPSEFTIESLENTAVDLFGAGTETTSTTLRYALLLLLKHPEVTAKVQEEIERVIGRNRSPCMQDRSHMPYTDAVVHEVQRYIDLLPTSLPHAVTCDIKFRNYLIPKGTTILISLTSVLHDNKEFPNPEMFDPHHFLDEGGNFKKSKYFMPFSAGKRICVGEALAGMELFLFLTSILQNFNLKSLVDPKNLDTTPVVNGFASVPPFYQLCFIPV

[9] = molecular target: Cytochrome P450 2C19 (Homo sapiens, UniProt P33261); experiment: Inhibition of recombinant CYP2C19 (unknown origin) by fluorescence-based assay; assay type: ADME; outline: as §2
Chain of Cytochrome P450 2C19 (P33261 whole entry): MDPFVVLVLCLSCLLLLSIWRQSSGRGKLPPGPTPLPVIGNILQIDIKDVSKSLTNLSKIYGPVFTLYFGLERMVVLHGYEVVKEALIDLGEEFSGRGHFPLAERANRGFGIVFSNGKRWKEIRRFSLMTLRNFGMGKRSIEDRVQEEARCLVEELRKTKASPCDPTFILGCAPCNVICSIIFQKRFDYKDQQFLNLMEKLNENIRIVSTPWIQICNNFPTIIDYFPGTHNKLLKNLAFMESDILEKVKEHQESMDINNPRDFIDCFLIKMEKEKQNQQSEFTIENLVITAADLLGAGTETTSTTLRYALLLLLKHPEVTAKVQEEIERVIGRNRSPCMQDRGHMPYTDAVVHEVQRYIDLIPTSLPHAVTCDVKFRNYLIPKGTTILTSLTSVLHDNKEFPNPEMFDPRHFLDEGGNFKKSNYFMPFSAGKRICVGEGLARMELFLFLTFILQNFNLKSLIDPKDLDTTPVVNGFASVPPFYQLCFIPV

[10] = molecular target: Cytochrome P450 2D6 (Homo sapiens, UniProt P10635); experiment: Inhibition of recombinant CYP2D6 (unknown origin) by fluorescence-based assay; assay type: ADME; outline: as §2
Chain of Cytochrome P450 2D6 (P10635 whole entry): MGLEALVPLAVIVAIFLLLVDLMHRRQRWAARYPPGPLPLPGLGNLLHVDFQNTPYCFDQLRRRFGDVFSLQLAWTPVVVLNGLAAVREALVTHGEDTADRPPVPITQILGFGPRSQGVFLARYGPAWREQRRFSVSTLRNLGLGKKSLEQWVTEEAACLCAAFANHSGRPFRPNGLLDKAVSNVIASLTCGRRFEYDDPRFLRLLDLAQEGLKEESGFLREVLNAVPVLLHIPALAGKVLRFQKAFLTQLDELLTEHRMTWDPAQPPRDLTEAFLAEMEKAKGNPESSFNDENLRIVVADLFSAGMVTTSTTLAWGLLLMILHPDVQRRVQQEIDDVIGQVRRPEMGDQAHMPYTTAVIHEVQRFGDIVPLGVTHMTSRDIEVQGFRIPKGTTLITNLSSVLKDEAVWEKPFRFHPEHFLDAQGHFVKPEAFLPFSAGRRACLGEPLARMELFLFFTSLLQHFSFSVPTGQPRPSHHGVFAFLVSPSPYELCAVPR

[11] = molecular target: Voltage-gated inwardly rectifying potassium channel KCNH2 (Homo sapiens, UniProt Q12809); experiment: Inhibition of human ERG expressed in HEK293 cells by patch clamp assay; assay type: cell-based
Chain of Voltage-gated inwardly rectifying potassium channel KCNH2 (Q12809 whole entry): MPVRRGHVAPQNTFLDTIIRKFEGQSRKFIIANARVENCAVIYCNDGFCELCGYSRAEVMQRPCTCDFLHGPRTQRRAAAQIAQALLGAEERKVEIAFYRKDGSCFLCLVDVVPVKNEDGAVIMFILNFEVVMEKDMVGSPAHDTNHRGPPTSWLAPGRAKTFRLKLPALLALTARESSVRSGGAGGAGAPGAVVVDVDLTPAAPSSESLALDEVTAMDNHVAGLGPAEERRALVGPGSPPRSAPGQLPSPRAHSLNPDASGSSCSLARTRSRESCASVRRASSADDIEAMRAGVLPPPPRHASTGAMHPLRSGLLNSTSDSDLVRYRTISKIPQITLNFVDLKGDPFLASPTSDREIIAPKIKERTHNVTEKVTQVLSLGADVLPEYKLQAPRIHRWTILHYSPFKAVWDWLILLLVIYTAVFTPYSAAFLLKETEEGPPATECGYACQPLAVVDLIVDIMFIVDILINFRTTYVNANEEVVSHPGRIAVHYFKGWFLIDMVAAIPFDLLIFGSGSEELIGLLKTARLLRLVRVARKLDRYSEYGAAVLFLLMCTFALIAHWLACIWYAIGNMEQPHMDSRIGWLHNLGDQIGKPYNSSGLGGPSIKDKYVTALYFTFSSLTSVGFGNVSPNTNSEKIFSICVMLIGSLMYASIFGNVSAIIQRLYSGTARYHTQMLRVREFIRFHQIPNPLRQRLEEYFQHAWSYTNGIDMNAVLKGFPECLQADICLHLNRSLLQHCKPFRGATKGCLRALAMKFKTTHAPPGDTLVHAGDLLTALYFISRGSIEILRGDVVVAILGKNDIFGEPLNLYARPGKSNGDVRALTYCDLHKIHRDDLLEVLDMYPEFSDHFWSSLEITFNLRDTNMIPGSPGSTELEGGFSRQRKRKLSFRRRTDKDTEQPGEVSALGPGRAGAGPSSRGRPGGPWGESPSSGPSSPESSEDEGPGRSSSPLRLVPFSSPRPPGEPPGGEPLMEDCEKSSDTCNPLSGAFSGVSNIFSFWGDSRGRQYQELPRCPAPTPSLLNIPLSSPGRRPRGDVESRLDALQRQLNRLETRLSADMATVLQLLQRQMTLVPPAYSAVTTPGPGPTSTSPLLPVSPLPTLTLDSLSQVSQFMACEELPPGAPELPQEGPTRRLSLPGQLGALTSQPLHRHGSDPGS

[12] = Cmax in CD-1 mouse at 1 mg/kg, iv administered as single dose measured up to 24 hrs; assay type: ADME, organism-based; set-up: route intravenous, dose 1 mg/kg, time <=24; details: in vivo
Outline: (§3)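 Male CD-1 mice, 6–8 weeks old, single dose by tail vein (1 mg/kg, 3% NMP/45% PEG300/12% ethanol/40% water) or oral gavage (5 mg/kg, 5% NMP/95% PEG300). Retro-orbital plasma sampled 0.083 (iv only) to 24 h, n=3/timepoint, and analysed by HPLC/MS/MS. Non-compartmental analysis. Half-life taken from the terminal phase using ≥3 non-zero points after Tmax.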

[13] = Tmax in CD-1 mouse at 1 mg/kg, iv administered as single dose measured up to 24 hrs; assay type: ADME, organism-based; details: in vivo
Outline: (§4)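 Male CD-1 mice, 6–8 weeks old, single tail-vein dose in 3% NMP/45% PEG300/12% ethanol/40% sterile water. Retro-orbital plasma (K3EDTA) taken at 0.083, 0.25, 0.5, 1, 2, 4, 8 and 24 h, n=3/timepoint, analysed by HPLC/MS/MS. Non-compartmental analysis (Model 201, uniform weighting); Tmax read directly from the data.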

[14] = Half life in CD-1 mouse at 1 mg/kg, iv administered as single dose measured up to 24 hrs; assay type: ADME, organism-based; details: mouse, in vivo, 1 mg/kg, 24 h; outline: as §3
[15] = AUClast in CD-1 mouse at 1 mg/kg, iv administered as single dose measured up to 24 hrs; assay type: ADME, organism-based; set-up: route intravenous, dose 1 mg/kg, time <=24; details: in vivo; outline: as §3
[16] = AUC infinity in CD-1 mouse at 1 mg/kg, iv administered as single dose measured up to 24 hrs; assay type: ADME, organism-based; set-up: route intravenous, dose 1 mg/kg, time <=24; details: in vivo; outline: as §3
[17] = Volume of distribution at steady state in CD-1 mouse at 1 mg/kg, iv administered as single dose measured up to 24 hrs; assay type: ADME, organism-based; details: in vivo; outline: as §4
[18] = Ratio of drug concentration in CD-1 mouse brain to plasma at 0.4 mg/kg, iv measured after 1 hr; assay type: ADME, organism-based
[19] = Ratio of drug concentration in CD-1 mouse brain to plasma at 5 mg/kg, po measured after 1 hr; assay type: ADME, organism-based
Outline: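 Male CD-1 mice dosed once iv (1 mg/kg) or by oral gavage (5 mg/kg). Brain and plasma collected 1 h post dose (n=3/timepoint). Drug levels by HPLC/MS/MS; brain/plasma ratio calculated from these levels.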

[20] = Cmax in CD-1 mouse at 5 mg/kg, po administered as single dose measured up to 24 hrs; assay type: ADME, organism-based; set-up: route oral, dose 5 mg/kg, time <=24; details: in vivo; outline: as §3
[21] = Tmax in CD-1 mouse at 5 mg/kg, po administered as single dose measured up to 24 hrs; assay type: ADME, organism-based; details: in vivo
Outline: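 Male CD-1 mice, 6–8 weeks old, single oral gavage dose in 5% NMP/95% PEG300. Plasma (K3EDTA, retro-orbital, under isoflurane) taken at 0.25, 0.5, 1, 2, 4, 8 and 24 h, n=3/timepoint, analysed by HPLC/MS/MS. Non-compartmental extravascular analysis (Model 200); Tmax taken directly from the data.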

[22] = AUClast in CD-1 mouse at 5 mg/kg, po administered as single dose measured up to 24 hrs; assay type: ADME, organism-based; set-up: route oral, dose 5 mg/kg, time <=24; details: in vivo; outline: as §3
[23] = Oral bioavailability in CD-1 mouse at 5 mg/kg administered as single dose measured up to 24 hrs; assay type: ADME, organism-based; details: in vivo
Outline: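 CD-1 mouse PK after single iv (1 mg/kg) and oral gavage (5 mg/kg) dosing, with plasma sampled to 24 h (n=3/timepoint) and measured by HPLC/MS/MS. F(%) = (AUC0-inf po × Dose iv)/(AUC0-inf iv × Dose po) × 100.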

[24] = Apparent permeability from apical to basolateral membrane in MDCK-MDR1 cells; assay type: ADME, cell-based, Canis lupus familiaris; details: dog
Outline: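 Apical-to-basolateral apparent permeability (×10⁻⁶ cm/s) measured across MDR1-MDCK cell monolayers.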

[25] = Efflux ratio of apparent permeability from basolateral to apical membrane over apical to basolateral membrane in MDCK-MDR1 cells; assay type: ADME, cell-based, Canis lupus familiaris; details: dog
Outline: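 Calculated as B-A/A-B apparent permeability ratio across MDR1-MDCK cell monolayers; A-B permeability expressed as ×10⁻⁶ cm/s.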

[26] = AUC infinity in CD-1 mouse at 5 mg/kg, po administered as single dose measured up to 24 hrs; assay type: ADME, organism-based; set-up: route oral, dose 5 mg/kg, time <=24; details: in vivo; outline: as §3

Row | SMILES | solubility kinetic [1] [µM] | IC50 [2] [µM] | Stabilty [3] [%] | Stabilty [4] [%] | Stabilty [5] [%] | IC50 [6] [µM] | IC50 [7] [µM] | IC50 [8] [µM] | IC50 [9] [µM] | IC50 [10] [µM] | IC50 [11] [µM] | Papp [24] | other results
1 | CCn1nc(C2(C)CC2)cc1Nc1nc(-c2ccc(-n3cnc(C)c3)c(OC)n2)cs1 | 6.7 (≈ 2.92 µg/mL) | 0.032 | 67 | 73 | 81 | 4.1 | > 100 | > 100 | > 100 | > 100 | 12.3 | 18.5 10^-6 cm/s | Cmax [12]: 384 ng/mL; Tmax [13]: 4.98 min; t1/2 [14]: 3.84 h; AUClast [15]: 1247 ng·h/mL; AUC [16]: 1378 ng·h/mL; Vdss [17]: 3.609 L/kg; BPR [18]: 0.62; BPR [19]: 0.57; Cmax [20]: 592 ng/mL; Tmax [21]: 2 h; AUClast [22]: 3976 ng·h/mL; F [23]: 63.8%; Ratio [25]: 1.3
2 | COc1nc(-c2csc(Nc3c4c(nn3C(C)(C)C)CCCC4)n2)ccc1-n1cnc(C)c1 | 34 (≈ 15.8 µg/mL) | 0.071 | 19 | 63 | 23 | 5.3 | 9.1 | 47 | 12 | > 100 | 7.18 | 14.8 10^-6 cm/s | Ratio [25]: 0.9
3 | COc1nc(-c2csc(Nc3c4c(nn3CCF)CCC4)n2)ccc1-n1cnc(C)c1 | 23 (≈ 10.1 µg/mL) | 0.064 | 58 | 68 | 60 | 10.5 | > 100 | > 100 | 35 | > 100 | 2.88 | – | –
4 | CCn1nc(C(F)(F)F)cc1Nc1nc(-c2ccc(-n3cnc(C)c3)c(OC)n2)cs1 | 15 (≈ 6.74 µg/mL) | 0.058 | 84 | 96 | 71 | 5.3 | 9.1 | 47 | 12 | > 100 | – | 23.3 10^-6 cm/s | Cmax [12]: 359 ng/mL; Tmax [13]: 4.98 min; t1/2 [14]: 1.6 h; AUClast [15]: 605 ng·h/mL; AUC [16]: 623 ng·h/mL; Vdss [17]: 3.64 L/kg; BPR [18]: 0.73; BPR [19]: 0.62; Cmax [20]: 470 ng/mL; Tmax [21]: 1 h; AUClast [22]: 1727 ng·h/mL; AUC [26]: 2369 ng·h/mL; F [23]: 76%
5 | COc1nc(-c2csc(Nc3c4c(nn3CC(C)(C)O)CCCC4)n2)ccc1-n1cnc(C)c1 | 22 (≈ 10.6 µg/mL) | 0.038 | 12 | 57 | 78 | – | > 100 | 9 | 3.9 | > 100 | – | 17.5 10^-6 cm/s | –
6 | COc1nc(-c2csc(Nc3c4c(nn3CCO)CCCC4)n2)ccc1-n1cnc(C)c1 | 31 (≈ 14 µg/mL) | 0.144 | 40 | 78 | 58 | 30 | > 100 | > 100 | 76 | > 100 | 2.63 | 18 10^-6 cm/s | –
7 | CCn1nc2c(c1Nc1nc(-c3ccc(-n4cnc(C)c4)c(OC)n3)cs1)CCC2(C)C | 8.8 (≈ 3.96 µg/mL) | 0.109 | 31 | 61 | 49 | 0.75 | > 100 | 48 | 15 | > 100 | – | – | –
8 | COc1nc(-c2csc(Nc3c4c(nn3CC(F)(F)F)CCC4)n2)ccc1-n1cnc(C)c1 | 22 (≈ 10.5 µg/mL) | 0.036 | 66 | 72 | 46 | 1.4 | 27 | 11 | 7.1 | > 100 | – | 17.6 10^-6 cm/s | –

From ChEMBL document CHEMBL4699542, “Design and synthesis of novel methoxypyridine-derived gamma-secretase modulators” (Bioorg Med Chem, 2020)
